Screening data: PubChem, The Scripps Research Institute Molecular Screening Center
Only some compounds are listed: those with a hit (about 1.9% of all), similar ones and a draw of the others.
sPLA2-III inh = human group III sPLA2 inhibitors, primary screen, biochemical, QFRET, BODIPY PC-A2 liposome substrate | QFRET BODIPY PC-A2 liposome hydrolysis, fluorescence | inhibition, % at 12.2 µM | 0.56% of 370,000 active;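 active means inhibition above mean plus 3 SD of compounds lying within the high and low control bounds, cut at about 19% in these data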
ASAP1 GAP inh = inhibitors of human ASAP1 ArfGAP activity, primary screen, biochemical, fluorescence polarization; Arf-GAP with SH3 domain, ANK repeat and PH domain-containing protein 1 (Homo sapiens), …; ASAP1-stimulated ARF1 GTP hydrolysis, GDP FP detection; inhibition, % at 16.5 µM; 0.19% of 360,000 active; AID 624377, 2012; in the data active means inhibition above about 25%
ARFGAP1 inhibitor = inhibitors of rat ARFGAP1 GAP activity, primary screen, biochemical, fluorescence polarization, GDP tracer; ADP-ribosylation factor GTPase-activating protein 1 (Rattus norvegicus), Q62848; Arfgap1-stimulated ARF1 GTP hydrolysis, GDP FP detection; inhibition, % at 16.5 µM; 0.26% of 360,000 active;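 active means inhibition above a per-plate limit, mean inhibition of low control wells plus 3 SD, cut at about 25% in these data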
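Repeats: one replicate per compound; assay system: rat Arfgap1 catalytic domain, aa 1-136; times: enzyme reaction 120 min at 25 °C after 20 min preincubation; detection: FP of antibody-bound GDP Alexa 633 tracer, ex 620/em 688 nm; benchmarks: high control wells lacking Arfgap1, low control full reaction with DMSO; reagent: human ARF1(Δ1-17)-GTP substrate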
PLCg1 inh = PLC-gamma1 enzyme inhibitors, primary screen, biochemical, fluorescence, purified enzyme; 1-phosphatidylinositol 4,5-bisphosphate phosphodiesterase gamma-1 (Homo sapiens), P19174; 0.84% of 370,000 active; AID 720700, 2013; inhibition, % at 12.2 µM; fluorogenic substrate; in the data active means inhibition above about 9.5%
PLC-beta3 inh = human PLC-beta3 inhibitors, primary screen, biochemical, fluorescence. 1-phosphatidylinositol 4,5-bisphosphate phosphodiesterase beta-3 (Homo sapiens), Q01970. Purified PLC-beta3, fluorogenic substrate. inhibition, % at 12.2 µM. 0.18% of 370,000 active. AID 720704, 2013; in the data active means inhibition above about 11%
ASAP1 inh confirm = ASAP1 GAP activity inhibitors, confirmation, biochemical, fluorescence polarization, human, triplicate | shares compounds with ASAP1 GAP inh | ASAP1-stimulated Arf1 GTPase, GDP fluorescence polarization | inhibition, % at 16.5 µM | 37% of 620 active | AID 624431, 2012;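 active means mean inhibition over triplicates exceeds the hit threshold derived for the earlier primary screening run, cut at about 25% in these data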
Each line names hits and unclear results; the compound was inactive in the other large screens (follow-up assays come after a bar, where shown).

Cc1nc2ccc(S(=O)(=O)Nc3ccc(-c4nc5cccnc5s4)cc3)cc2s1	ASAP1 GAP inh 28.0 | ASAP1 inh confirm inactive
CC(=O)c1cccc(NC(=O)c2ccc(N(Cc3ccccc3C)S(C)(=O)=O)cc2)c1	none
CC(/C=N/NC(=O)c1nnn(-c2nonc2N)c1C(C)C)=C\c1ccccc1	ASAP1 GAP inh 28.8 | ASAP1 inh confirm inactive
COc1ccc(OC)c(CN(CC(F)(F)F)S(=O)(=O)c2ccccc2Br)c1	none
COc1cc2c(cc1OC)-c1cc(Nc3ccccc3C)nc(=O)n1CC2	none
CC(Sc1ccsc1[N+](=O)[O-])C(=O)NCc1ccccc1 (stereo not given)	ASAP1 GAP inh 24.8 | ASAP1 inh confirm inactive
COC(=O)CCCC1=CC2=CC(=O)C(C)(OC(=O)c3cccs3)C(=O)C2=CN1Cc1ccco1 (stereo not given)	ASAP1 GAP inh 24.9 | ASAP1 inh confirm inactive
N/C(=N\OC(=O)c1cccc2ccccc12)c1cccc([N+](=O)[O-])c1	ASAP1 GAP inh 27.7 | ASAP1 inh confirm 57.3
CC(C)C(=O)NC(=S)/C=C1/N(C)c2ccccc2C1(C)C	none
N#Cc1cc2ccc(N3CCOCC3)cc2cc1C#N	ASAP1 GAP inh 29.5 | ASAP1 inh confirm inactive
CC(=O)N[C@@H]1C[C@@H]2O[C@H](CO)CC[C@@H]2O[C@@H]1CCc1ccc(C#CC2(O)CCCC2)cc1	none (no result: ASAP1 GAP inh, ARFGAP1 inhibitor)
O=S1(=O)CC2c3ccccc3CN2CN1Cc1ccc(F)cc1 (stereo not given)	none (no result: ASAP1 GAP inh, ARFGAP1 inhibitor)
O=C(NCCc1csc(-c2cccnc2)n1)c1cccc(Cl)c1	none
N#CCCSCc1ccc(C(=O)O)o1	none
COc1cccc(-n2nnc3c(=O)n(CC(=O)Nc4ccccc4C)cnc32)c1	ASAP1 GAP inh 32.1 | ASAP1 inh confirm inactive
COc1cccc(-n2nnc3c(=O)n(Cc4ccc(Br)cc4)cnc32)c1	ASAP1 GAP inh 27.5 | ASAP1 inh confirm 34.7
Nc1ccc2c(c1)C(=NO)c1cc([N+](=O)[O-])ccc1-2	ASAP1 GAP inh 25.9 | ASAP1 inh confirm inactive
CCOc1ccc2[nH]c(C(=O)N/N=C/c3cc(OC)c(OC)c(OC)c3)cc2c1	ASAP1 GAP inh 27.3 | ASAP1 inh confirm 50.7
Cc1ccccc1C(=O)O/N=C(\N)c1cccc([N+](=O)[O-])c1	none
CC(C)NC(=O)c1ccc2c3n(nc2c1)-c1ccc(Cl)cc1CO3	ASAP1 GAP inh 31.4 | ASAP1 inh confirm inactive
Cc1ccc(-c2nc(Nc3cccc(O)c3)c3ccccc3n2)cc1	ASAP1 GAP inh 28.9 | ASAP1 inh confirm inactive
COC(=O)[C@]12C[C@H](CC(=O)NCC3CCCCC3)C(=O)N(Cc3ccc(Cl)cc3Cl)C1=C[C@H](C(C)C)O[C@@H]2C1CC1	none (no result: ASAP1 GAP inh, ARFGAP1 inhibitor)
COC(=O)c1ccc(C(=O)OCc2nc3cc4ccccc4cc3[nH]2)cc1	ASAP1 GAP inh 26.3 | ASAP1 inh confirm inactive
COC(=O)[C@]12C[C@H](CC(=O)NCC34CC5CC(CC(C5)C3)C4)C(=O)N(Cc3ccco3)C1=C[C@H](C1CCCC1)O[C@@H]2C	none (no result: ASAP1 GAP inh, ARFGAP1 inhibitor)
Cc1cccc(Nc2nnc(SCC(=O)Nc3cccnc3Cl)s2)c1	ASAP1 GAP inh 29.7 | ASAP1 inh confirm inactive
O=C(NCC1CCN(C(=O)C(=O)c2cccs2)CC1)c1cccnc1	none
CCCCn1c(SCC(=O)Nc2cc(C)on2)nnc1-c1cccs1	none
COc1ccc(S(=O)(=O)/N=C2\C=C(Nc3ccc(O)cc3)C(=O)c3ccccc32)cc1	ASAP1 GAP inh 38.2, PLCg1 inh 18.0 | ASAP1 inh confirm 25.4
Clc1ccc(OCc2nn3c(-c4ccco4)nnc3s2)c(Cl)c1	ASAP1 GAP inh 25.5 | ASAP1 inh confirm 37.0
CC(=O)Nc1ccc(Nc2nc(-c3cc4ccccc4oc3=O)cs2)cc1	none
O=C(CN1CCc2onc(-c3ccc(-n4cc(COc5ccc([N+](=O)[O-])cc5)nn4)cc3)c2C1=O)N1CCOCC1	none (no result: ASAP1 GAP inh, ARFGAP1 inhibitor)
